Bioassay records: PubChem, Broad Institute
Casp6 inh = caspase-6 (human) enzyme inhibition | P55212 | purified caspase-6, Z-VEID-R110 cleavage fluorescence | inhibition, % at 12.5 µM | 350,000 tested, 0.53% active | AID 686996;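 active = mean inhibition across replicates at least about 35%, with every replicate also reaching that limit, limit read from the data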
Target sequence (P55212 24-179 limits assumed): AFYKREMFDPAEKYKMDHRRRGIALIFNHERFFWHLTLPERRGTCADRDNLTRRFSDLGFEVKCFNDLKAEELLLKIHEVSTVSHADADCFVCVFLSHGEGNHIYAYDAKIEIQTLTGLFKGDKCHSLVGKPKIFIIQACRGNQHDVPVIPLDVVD
Target sequence (P55212 194-293 limits assumed): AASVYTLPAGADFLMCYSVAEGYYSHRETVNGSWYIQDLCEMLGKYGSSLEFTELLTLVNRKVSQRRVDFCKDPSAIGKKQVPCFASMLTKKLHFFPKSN
FN deposit inh = fibronectin deposition inhibition; AH1F fibroblasts, Alexa488-fibronectin deposition fluorescence, overnight; inhibition, % at 12.6 µM; 350,000 tested, 0.086% active;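 active = mean inhibition across replicates of 30% or more, regardless of how many single replicates reach that level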
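test system = AH1F fibroblasts assembling fluorescent fibronectin matrix | quantity = 10000 AH1F cells per well | buffer or medium = DMEM plus 2% serum, read in PBS | doses = single dose, pinned | incubation = 1 h cell attachment, overnight exposure to compound and label | detection = fluorescence at 485 nm excitation, 525 nm emission | read-out basis = inhibition from reduced deposited-fibronectin fluorescence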
DENV2 CPE rescue = DENV2-induced cell death inhibition | DENV2-infected cells, cytopathic effect rescue, plate reader | CPE inhibition, % at 9.99 µM | 350,000 tested, 1.7% active; in the data active = CPE inhibition above about 20%, passing the limit was not always enough; tested in BHK-21 cells
XiGFP reactiv = activators of X-chromosome reactivation in mouse fibroblasts; AID 743238; XiGFP mouse fibroblasts, % GFP-positive cells imaging, 3 d; cells co-treated with 5-aza-dC sensitizer; scaled so ellipticine positive control = 100%; 360,000 tested, 0.055% active; activation, % at 7.58 µM;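 active = mean normalized replicate activation at least 10% and every replicate at or above 10%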
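material = 68-5-11 XiGFP fibroblast line | medium = DMEM plus 5-aza-dC sensitizer | schedule = 3 days compound exposure | benchmarks = positive control ellipticine, 6 µM final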
CaV13 FRET inh = Primary screen for inhibitors of IQ motif and Ca2+-dependent inactivation inhibitor domain binding in CACNA1D, Förster resonance energy transfer in living cells, … | inhibition, % at 12.3 µM | AID 743397 | HEK cells, CFP/YFP FRET ICDI-IQ, plate reader, 10 min; percent FRET-ratio fall versus neutral wells | 340,000 tested, 0.098% active;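 active = mean replicate inhibition of at least 30% and at least 1% of replicates passing that level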
Numbers stand for hits. In the library only some 2% were active in any assay of this set; here they are far more common.

What do the screens show for `CC(=O)c1sc2nc(-c3ccco3)ccc2c1N`?
Casp6 inh: 64; FN deposit inh: inactive; DENV2 CPE rescue: inactive; XiGFP reactiv: inactive; CaV13 FRET inh: inactive

Results for COc1cccc(S(=O)(=O)N(C)C[C@H]2Oc3cc(C#CCN(C)C)ccc3S(=O)(=O)N([C@@H](C)CO)C[C@@H]2C)c1 ?
Casp6 inh: inactive; DENV2 CPE rescue: inactive; XiGFP reactiv: inactive

Results for O=C(Nc1ccccc1F)N1C[C@@H]2[C@H](c3ccccc31)[C@H](CO)N2C(=O)C1CC1 ?
Casp6 inh: inactive; FN deposit inh: 30; DENV2 CPE rescue: inactive; XiGFP reactiv: inactive

What do the screens show for `COc1ccccc1CN1CCCC(N2CCN(c3ccccc3OC)CC2)C1` (stereo not drawn)?
Casp6 inh: inactive; FN deposit inh: inactive; DENV2 CPE rescue: 29; XiGFP reactiv: inactive; CaV13 FRET inh: inactive

How did CO[C@@H]1CN(C)C(=O)c2ccc(NC(=O)NC(C)C)cc2OC[C@@H](C)N(CCC(F)(F)F)C[C@H]1C do in these assays?
Casp6 inh: inactive; FN deposit inh: inactive; DENV2 CPE rescue: inactive; XiGFP reactiv: inactive

What do the screens show for `COc1ccccc1N1C(=O)C2CCC(c3ccccc3)CC2C1=O` (stereo not drawn)?
Casp6 inh: inactive; FN deposit inh: inactive; DENV2 CPE rescue: 23; XiGFP reactiv: inactive; CaV13 FRET inh: inactive

Results for Cc1noc(C)c1S(=O)(=O)Nc1ccc2c(c1)C(=O)N([C@@H](C)CO)C[C@H](C)[C@H](CN(C)C(=O)CCC(F)(F)F)OCCCC[C@H](C)O2 ?
Casp6 inh: inactive; DENV2 CPE rescue: 34; XiGFP reactiv: inactive

What do the screens show for `O=Cc1ccc(Oc2ccc(F)cc2)nc1`?
Casp6 inh: inactive; FN deposit inh: inactive; DENV2 CPE rescue: inactive; XiGFP reactiv: inactive; CaV13 FRET inh: inactive

Results for C[C@@H]1CN([C@@H](C)CO)C(=O)Cc2cc(NC(=O)NC3CCCCC3)ccc2O[C@H]1CN(C)CC1CC1 ?
Casp6 inh: inactive; DENV2 CPE rescue: 40.8; XiGFP reactiv: inactive

What do the screens show for `CC(=O)c1cccc(NC(=O)c2noc3c2CCc2ccccc2-3)c1`?
Casp6 inh: inactive; FN deposit inh: inactive; DENV2 CPE rescue: 22; XiGFP reactiv: inactive; CaV13 FRET inh: inactive

Results for C/C=C/c1cnc2c(c1)C(=O)N([C@H](C)CO)C[C@@H](C)[C@@H](CN(C)C(=O)Nc1ccccc1F)O2 ?
Casp6 inh: inactive; DENV2 CPE rescue: 30; XiGFP reactiv: inactive

How did CC(C)NC(=O)N[C@@H]1C=C[C@@H](CC(=O)O)O[C@@H]1CO do in these assays?
Casp6 inh: inactive; FN deposit inh: inactive; DENV2 CPE rescue: inactive; XiGFP reactiv: inactive

What do the screens show for `N#CCOC(=O)c1cc(S(=O)(=O)N2CCCCC2)ccc1N1CCOCC1`?
Casp6 inh: inactive; FN deposit inh: inactive; DENV2 CPE rescue: inactive; XiGFP reactiv: inactive; CaV13 FRET inh: inactive

How did N=C1/C(=C\c2ccc(-c3ccc(C(=O)O)cc3)o2)C(=O)N=C2SC=C(c3ccccc3)N12 do in these assays?
Casp6 inh: inactive; FN deposit inh: inactive; DENV2 CPE rescue: inactive; XiGFP reactiv: inactive; CaV13 FRET inh: inactive

Results for Cc1noc(C)c1NC(=O)N(C)C[C@@H]1Oc2ccc(NC(=O)NC(C)C)cc2C(=O)N([C@@H](C)CO)C[C@H]1C ?
Casp6 inh: inactive; DENV2 CPE rescue: 44.8; XiGFP reactiv: inactive

Results for CN(C)CC(=O)N1CCCCN2[C@H](CO)[C@H](c3ccc(-c4cccnc4)cc3)[C@@H]2C1 ?
Casp6 inh: inactive; DENV2 CPE rescue: 21.5; XiGFP reactiv: inactive

Results for COC(=O)CNC(=O)C1Nc2ccccc2C2C=CCC12 (stereo not drawn) ?
Casp6 inh: inactive; FN deposit inh: inactive; DENV2 CPE rescue: inactive; XiGFP reactiv: inactive; CaV13 FRET inh: inactive

Results for CCOC(=O)c1cn(CC)c2cc(N3CCN(C)CC3)c(F)cc2c1=O ?
Casp6 inh: inactive; FN deposit inh: inactive; DENV2 CPE rescue: inconclusive; XiGFP reactiv: inactive; CaV13 FRET inh: inactive

Results for COc1ccc(CCC(=O)Nc2cc(S(=O)(=O)N3CCOCC3)ccc2OC(C)C)cc1 ?
Casp6 inh: inactive; FN deposit inh: inactive; DENV2 CPE rescue: 70.4; XiGFP reactiv: inactive; CaV13 FRET inh: inactive

How did Cc1cc(F)cc(-c2cc(C(=O)NCC3CCCCC3)[nH]n2)c1 do in these assays?
Casp6 inh: inactive; FN deposit inh: inactive; DENV2 CPE rescue: 27; XiGFP reactiv: inactive; CaV13 FRET inh: inactive

What do the screens show for `O=C(COC(=O)C1CCN(c2ccc(C(F)(F)F)cn2)CC1)c1ccccc1`?
Casp6 inh: inactive; FN deposit inh: inactive; DENV2 CPE rescue: inactive; XiGFP reactiv: inactive; CaV13 FRET inh: inactive

Results for CCN(CCO)Cc1csc2cccc(Br)c12 ?
CaV13 FRET inh: inactive

Results for CN1c2ccc(Br)cc2[C@@H]2[C@@H](CCN2C(=O)C2CCCCC2)[C@@H]1CO ?
Casp6 inh: inactive; FN deposit inh: inactive; DENV2 CPE rescue: 67; XiGFP reactiv: inactive

How did O=C(C[C@@H]1C=C[C@H](NC(=O)C2CCC2)[C@@H](CO)O1)NCc1ccncc1 do in these assays?
Casp6 inh: inactive; FN deposit inh: inactive; DENV2 CPE rescue: inactive; XiGFP reactiv: inactive

How did O=C1c2cc([N+](=O)[O-])cc3cc([N+](=O)[O-])cc(c23)C(=O)N1c1ccccn1 do in these assays?
Casp6 inh: 48; FN deposit inh: inactive; DENV2 CPE rescue: inactive; XiGFP reactiv: inactive; CaV13 FRET inh: inactive

What do the screens show for `COCC(=O)N1CCCCN2[C@H](CO)[C@@H](c3ccc(C#Cc4cccnc4)cc3)[C@H]2C1`?
Casp6 inh: inactive; DENV2 CPE rescue: 31.7; XiGFP reactiv: inactive

How did COc1ccc(OC)c(C2=NOC(C(=O)Nc3c(C)n(C)n(-c4ccccc4)c3=O)C2)c1 (stereo not drawn) do in these assays?
Casp6 inh: inactive; FN deposit inh: inactive; DENV2 CPE rescue: 81.0; XiGFP reactiv: inactive; CaV13 FRET inh: inactive

How did COc1ccc2c3c(n(C)c2c1)[C@@H](CO)N(S(=O)(=O)c1ccc(C)cc1)CC31CN(S(=O)(=O)c2ccc(C)cc2)C1 do in these assays?
DENV2 CPE rescue: 62.7; XiGFP reactiv: inactive

Results for CC(=O)N1[C@@H](CO)[C@H](c2ccc(-c3ccc(F)cc3)cc2)[C@@H]1CNC(=O)C1CC1 ?
FN deposit inh: inactive; DENV2 CPE rescue: inactive; XiGFP reactiv: inactive

How did C[C@@H]1CCCCO[C@@H](CN(C)C(=O)c2ccncc2)[C@@H](C)CN([C@@H](C)CO)C(=O)c2cc(NS(=O)(=O)c3ccccc3)ccc2O1 do in these assays?
Casp6 inh: inactive; DENV2 CPE rescue: inactive; XiGFP reactiv: inactive
